The values below come from the M2OR odorant receptor database.
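Also: active if original authors judged signal statistically different from baseline.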

In the assay the target is T1, OR1A1 (Homo sapiens) (UniProt Q9P1Q5).
T1 sequence (whole entry): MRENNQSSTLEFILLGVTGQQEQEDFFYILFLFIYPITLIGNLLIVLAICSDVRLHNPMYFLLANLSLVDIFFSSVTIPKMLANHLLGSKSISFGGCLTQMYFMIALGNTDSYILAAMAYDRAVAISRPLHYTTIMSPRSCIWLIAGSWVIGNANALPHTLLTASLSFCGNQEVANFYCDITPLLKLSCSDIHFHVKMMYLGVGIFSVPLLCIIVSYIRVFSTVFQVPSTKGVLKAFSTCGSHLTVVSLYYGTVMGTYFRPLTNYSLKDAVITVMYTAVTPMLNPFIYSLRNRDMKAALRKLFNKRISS
As to conditions: stereoisomer not certain. A digest of the protocol: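 Whether a receptor–molecule pair is responsive (active) rests on the original authors' judgment that its measured signal was statistically different from baseline. Pairs without that judgment are non-responsive (inactive). Sources used varied assay methods, commonly transient luciferase assays in mammalian cell lines.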
Take `C=C(C)C1CC=C(C)C(O)C1` (configuration not stated): the “odorant receptor agonist call” value was “active”.

For `CC=O`, the “odorant receptor agonist call” value is “inactive”. As to `CC(=O)CC(C)(C)S`, the “odorant receptor agonist call” value was “inactive”.

On to `CCC=CCCC=CCO`, for which the “odorant receptor agonist call” value is “inactive”.

As to `O=C1CCOc2ccccc21`, the “odorant receptor agonist call” value was “active”. With `C=C1CCC2(C(C)C)CC12` (configuration not stated), the “odorant receptor agonist call” value was “inactive”. Under `CCCCC(C)CCC(=O)O` (configuration not stated) stands “inactive”; under `CC(C)(S)CCOC=O`, “inactive”; under `CCOC(=O)C(C)CC` (configuration not stated), “inactive”. `CCc1cnccn1`: the “odorant receptor agonist call” value is “inactive”. For `Cc1c[nH]c2ccccc12`, the “odorant receptor agonist call” value is “inactive”. In the case of `Cc1cccc(C)c1O`, the “odorant receptor agonist call” value was “inactive”. For the compound `CC=Cc1ccc(OC)cc1`, the “odorant receptor agonist call” value is “active”. Under `CCCCCC1=C(C)CCC1=O` stands “active”; under `CSCSC`, “inactive”.

With `CC(C)CCO`, the “odorant receptor agonist call” value is “inactive”.

With `CCCCCCCCS`, the “odorant receptor agonist call” value is “active”. Consider `CC(=O)C(C)O` (configuration not stated), for which the “odorant receptor agonist call” value is “inactive”.

For the compound `CC(=O)c1ccc(C)cc1`, the “odorant receptor agonist call” value is “inactive”.

As for `CCc1ccc(O)cc1`, the “odorant receptor agonist call” value was “inactive”.

As for `Cc1ccc(O)cc1`, the “odorant receptor agonist call” value was “inactive”. On to `CC(C)=CCCC(C)CC=O` (configuration not stated), for which the “odorant receptor agonist call” value is “active”. For `CCCC(C)C=O` (configuration not stated), the “odorant receptor agonist call” value was “inactive”. Take `CC(C)=CCCC(C)CCO` (configuration not stated): the “odorant receptor agonist call” value was “active”. As to `CCCCCCCCCCO`, the “odorant receptor agonist call” value is “active”. Regarding `CCC=CCCC=O`, the “odorant receptor agonist call” value is “inactive”. Under `OCC=Cc1ccccc1` stands “inactive”.

For the compound `CSC`, the “odorant receptor agonist call” value was “inactive”. Turning to `CCCCC(=O)O`, the “odorant receptor agonist call” value is “inactive”. In the case of `COc1ccc(C)cc1O`, the “odorant receptor agonist call” value is “inactive”. For the compound `CCCCC1OC(=O)CC1C` (configuration not stated), the “odorant receptor agonist call” value was “inactive”. In the case of `CSCCCO`, the “odorant receptor agonist call” value was “inactive”. Under `c1cnc2c(c1)ccc1cccnc12` stands “inactive”. In the case of `C=CCOC(=O)CCCCCC` it was “active”; in that of `Cc1occc(=O)c1O`, “inactive”. In the case of `CCCCCCCCCS`, the “odorant receptor agonist call” value was “active”.

Take `COC(=O)C(C)C`: the “odorant receptor agonist call” value was “inactive”.
